Data from ChEMBL document CHEMBL1128702, “Structure-activity relationships of the antimalarial agent artemisinin. 2. Effect of heteroatom substitution at O-11: synthesis and bioassay of N-alkyl-11-aza-9-desmethylartemisinins” (J Med Chem, 1995).

Assays:
[1] = Partition coefficient (logP); type: physicochemical; details: octanol/water
How it was run: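 log P measured by literature procedures using standard values, also calculated with CLOGP; UV detection at 330 nm for ketone standards and 216 nm for artemisinin derivatives; samples run in triplicate.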

Plasmodium falciparum [2] = test: Relative potency was determined in vitro in paratized human whole blood against drug resistant strain of Plasmodium falciparum strain-Indochina(W-2)
Homo sapiens [3] = organism: Homo sapiens; test: Relative potency was determined in vitro in paratized human whole blood against chloroquine sensitive (D-6) strain of Plasmodium falciparum in University of mississippi using parasite lactate dehydrogenase assay; type: functional
How it was run: (§1)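 P. falciparum W-2 and D-6 tested at University of Mississippi by Makler parasite lactate dehydrogenase assay: pLDH reduces APAD to APADH (human RBC LDH does so only slowly); APADH detected colorimetrically via nitroblue tetrazolium reduction to blue formazan. Relative potencies derived as for the Walter Reed assay.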

Plasmodium falciparum [4] = test: Relative potency was determined in vitro in paratized human whole blood against drug resistant strain of Plasmodium falciparum strain-Sierra Leone(D-6)
Homo sapiens [5] = organism: Homo sapiens; test: Relative potency was determined in vitro in paratized human whole blood against […]strain of Plasmodium falciparum in University of mississippi using parasite lactate dehydrogenase assay; type: functional; how it was run: as §1
Homo sapiens [6] = organism: Homo sapiens; test: Relative potency was determined in vitro in paratized human whole blood against […]strain of Plasmodium falciparum in WR(Walter Reed) army institute of research; type: functional

Row | Structure (SMILES) | logP [1] | Relative potency (Plasmodium falciparum [2]) | Relative potency (Homo sapiens [3]) | Relative potency (Plasmodium falciparum [4]) | Relative potency (Homo sapiens [5]) | Relative potency (Homo sapiens [6])
1 | C[C@@H]1CC[C@H]2CC(=O)N(CCc3ccccc3)C3O[C@@]4(C)CC[C@@H]1[C@]32OO4 (stereo partly drawn) | 3.5 | 143% | 187% | 197% | 204% | 143%
2 | C[C@@H]1CC[C@H]2CC(=O)N(CCN(C)C)C3O[C@@]4(C)CC[C@@H]1[C@]32OO4 (stereo partly drawn) | – | – | – | 37% | – | –
3 | CCCCCN1C(=O)C[C@@H]2CC[C@@H](C)[C@@H]3CC[C@@]4(C)OO[C@@]23C1O4 (stereo partly drawn) | 3.67 | 63% | – | 110% | – | –
4 | C[C@@H]1CC[C@H]2CC(=O)N(CCCCCC(=O)O)C3O[C@@]4(C)CC[C@@H]1[C@]32OO4 (stereo partly drawn) | – | 2% | – | 12% | – | –
5 | CC(C)CCN1C(=O)C[C@@H]2CC[C@@H](C)[C@@H]3CC[C@@]4(C)OO[C@@]23C1O4 (stereo partly drawn) | 3.54 | 92% | – | 149% | – | –
6 | CCCN1C(=O)C[C@@H]2CC[C@@H](C)[C@@H]3CC[C@@]4(C)OO[C@@]23C1O4 (stereo partly drawn) | 2.61 | 111% | – | 75% | – | –
7 | CC(C)CN1C(=O)C[C@@H]2CC[C@@H](C)[C@@H]3CC[C@@]4(C)OO[C@@]23C1O4 (stereo partly drawn) | 3.01 | 105% | 155% | 145% | 227% | 105%
8 | C[C@@H]1CC[C@H]2CC(=O)N(C)C3O[C@@]4(C)CC[C@@H]1[C@]32OO4 (stereo partly drawn) | 1.55 | 500% | – | 213% | – | –
9 | C[C@@H]1CC[C@H]2CC(=O)N(Cc3ccc(Cl)cc3)C3O[C@@]4(C)CC[C@@H]1[C@]32OO4 (stereo partly drawn) | 3.96 | 69% | 128% | 111% | 311% | 69%
10 | C[C@@H]1CC[C@H]2CC(=O)N(Cc3ccccc3)C3O[C@@]4(C)CC[C@@H]1[C@]32OO4 (stereo partly drawn) | – | 217% | 146% | 189% | 252% | 217%
11 | C[C@@H]1CC[C@H]2[C@@H](C)C(=O)O[C@@H]3O[C@@]4(C)CC[C@@H]1[C@]32OO4 [ARTEMISININ] | – | 100% | – | 100% | – | –
12 | C[C@@H]1CC[C@H]2CC(=O)N(CCCc3ccccc3)C3O[C@@]4(C)CC[C@@H]1[C@]32OO4 (stereo partly drawn) | 4.03 | 105% | 147% | 205% | 281% | 105%
13 | C[C@@H]1CC[C@H]2CC(=O)N(CC(=O)O)C3O[C@@]4(C)CC[C@@H]1[C@]32OO4 (stereo partly drawn) | 1.69 | – | – | 6% | – | –
